One data set relates to Staphylococcus aureus. The data set can be described thus: Antibacterial activity against Staphylococcus aureus measured after 24 hrs. In kind it is functional. The method, boiled down:
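Broth microdilution in TSB. Overnight 37 °C culture from a single colony, washed twice by centrifugation/resuspension in TSB, set to OD600 0.1 (10⁸ CFU/mL), then diluted to 10⁵ CFU/mL. Bacteria added 3:1 to serially diluted compound (DMSO stock diluted in water). Incubated 37 °C, 24 h; OD600 read. MIC = lowest concentration giving OD like the no-bacteria control. Triplicate, three independent experiments.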

Data set [1] is described as follows: Stability of the compound in DMSO-d6 measured after 2 months at room temperature by 1H NMR-spectroscopic analysis. The format is physicochemical. Particulars: 1461 h.
Data set [2] in a line: Drug metabolism in DMSO-d6 assessed as isorottlerin formation measured after 2 months at room temperature by RP-HPLC analysis.
Data set [3] is described as follows: Drug metabolism in DMSO-d6 assessed as 6-(3-Acetyl-2,4,6-trihydroxy-5-methylbenzyl)-5-hydroxy-2,2-dimethyl-8-phenyl-8,9-dihydro-2H,10H-pyrano[2,3-f]-chromen-10-one formation measured after 2 months at room temperature by RP-HPLC analysis.
The nature of data set [4]: Drug metabolism in DMSO-d6 assessed as isorottlerin formation measured after 2 months at room temperature by HSQC analysis.
Data set [5] is described as follows: Drug metabolism in DMSO-d6 assessed as 6-(3-Acetyl-2,4,6-trihydroxy-5-methylbenzyl)-5-hydroxy-2,2-dimethyl-8-phenyl-8,9-dihydro-2H,10H-pyrano[2,3-f]-chromen-10-one formation measured after 2 months at room temperature by HSQC analysis.
Data set [6] in a line: Drug metabolism in DMSO-d6 assessed as isorottlerin formation measured after 2 hrs at 100 degC by 1H NMR analysis.
Data set [7] is described as follows: Drug metabolism in DMSO-d6 assessed as 6-(3-Acetyl-2,4,6-trihydroxy-5-methylbenzyl)-5-hydroxy-2,2-dimethyl-8-phenyl-8,9-dihydro-2H,10H-pyrano[2,3-f]-chromen-10-one formation measured after 2 hrs at 100 degC by 1H NMR analysis.
A short description of data set [8]: Stability of the compound in MeCN under room temperature by 1H NMR-spectroscopic analysis. The format is physicochemical.
Data set [9] can be described thus: Stability of the compound in toluene under room temperature by 1H NMR-spectroscopic analysis. The format is physicochemical.
Data set [10] can be described thus: Stability of the compound in acetone under room temperature by 1H NMR-spectroscopic analysis. In kind it is physicochemical.
Data set [11] in a line: Stability of the compound in CHCl3 under room temperature by 1H NMR-spectroscopic analysis. The format is physicochemical.
A short description of data set [12]: Stability of the compound in MeCN under intense heating condition by 1H NMR-spectroscopic analysis. In kind it is physicochemical.
Data set [13] in a line: Stability of the compound in toluene under intense heating condition by 1H NMR-spectroscopic analysis. In kind it is physicochemical.
Data set [14] is described as follows: Stability of the compound in acetone under intense heating condition by 1H NMR-spectroscopic analysis. The format is physicochemical.
Data set [15] can be described thus: Stability of the compound in CHCl3 under intense heating condition by 1H NMR-spectroscopic analysis. In kind it is physicochemical.

In brackets after ≈: the same amount, converted by molar mass.

`CC(=O)c1c(O)c(C)c(O)c(Cc2c3c(c(O)c4c2OC(c2ccccc2)CC4=O)C=CC(C)(C)O3)c1O` (stereo unspecified): the MIC against Staphylococcus aureus was above 125 µM.

On to `CC1(C)C=Cc2c(O)c(Cc3c(O)cc(O)cc3O)c(O)c(C(=O)/C=C/c3ccccc3)c2O1`, for which, in the data set on Staphylococcus aureus, the MIC came to 15.6 µM (≈ 7.18 µg/mL).

In the data set with Staphylococcus aureus, `CC(=O)c1c(O)c(C)c(O)c(Cc2c(O)c3c(c4c2OC(c2ccccc2)CC4=O)OC(C)(C)C=C3)c1O` (stereo unspecified) came in with an MIC above 125 µM.

`Cc1cc(O)cc(O)c1Cc1c(O)c2c(c(C(=O)/C=C/c3ccccc3)c1O)OC(C)(C)C=C2` came in with an MIC against Staphylococcus aureus of 7.8 µM (≈ 3.58 µg/mL). That is a single-digit micromolar value.

For the compound `CC(=O)c1c(O)cc(O)c(Cc2c(O)c3c(c(C(=O)/C=C/c4ccccc4)c2O)OC(C)(C)C=C3)c1O`, the MIC against Staphylococcus aureus turned out to be 7.8 µM (≈ 3.92 µg/mL).

In the case of `CCC(=O)C1=C(O)C(C)(C)C(O)=C(Cc2c(O)c3c(c(C(=O)CC)c2O)OC(C)(C)C=C3)C1=O` [DRUMMONDIN A], in the data set on Staphylococcus aureus, inhibition of growth (MIC) required 1.56 µM (≈ 0.734 µg/mL).

Turning to `CCC(=O)C1=C(O)C(C)(C)C(O)=C(Cc2c(O)c3c(c(C(C)=O)c2O)OC(C)(C)C=C3)C1=O` [DRUMMONDIN B], the lowest concentration to inhibit growth with Staphylococcus aureus (MIC) was 3.12 µM (≈ 1.42 µg/mL). This MIC is about 2-fold higher than that of the compound before.

For the compound `CC(=O)C1=C(O)C(C)(C)C(O)=C(Cc2c(O)c3c(c(C(C)=O)c2O)OC(C)(C)C=C3)C1=O` [DRUMMONDIN C], the MIC against Staphylococcus aureus is 3.12 µM (≈ 1.38 µg/mL).

`CC(=O)C1=C(O)C(C)(CC=C(C)C)C(O)=C(Cc2c(O)c(CC=C(C)C)c(O)c(C(C)=O)c2O)C1=O` (stereo unspecified) [DRUMMONDIN F] registered an MIC against Staphylococcus aureus of 0.78 µM (≈ 0.389 µg/mL).

Take `CC(=O)c1c(O)c(C)c(O)c(Cc2c(O)c3c(c(C(=O)/C=C/c4ccccc4)c2O)OC(C)(C)C=C3)c1O` [ROTTLERIN]: the Stability result in [1] is “Unstable”; in data set [8] it was “Stable”; in data set [9], “Stable”; in [10] it was “Stable”; in [11] it was “Stable”; in [12] it was “Stable”. Moreover, the Stability entry in data set [13], in data set [14] and in [15] was “Stable” each time. Besides, the Drug metabolism in data set [2] is 20%; in data set [3], 2%; in data set [4] it was “Metabolite detected”; in data set [5], “Metabolite detected”; in [6] it was “Metabolite detected”; in [7], “Metabolite detected”. The same compound showed an MIC in the data set on Staphylococcus aureus of 2 µM (≈ 1.03 µg/mL).

GENTAMICIN came in with an MIC in the data set on Staphylococcus aureus of 2 µM.

One may read the MIC as the lowest concentration that inhibits growth of the organism. Lower therefore signals greater potency.
